Source: ChEMBL document CHEMBL1138799, “4-benzyl- and 4-benzoyl-3-dimethylaminopyridin-2(1H)-ones, a new family of potent anti-HIV agents: optimization and in vitro evaluation against clinically important HIV mutant strains” (J Med Chem, 2004)

Key:
[1] = system: Human immunodeficiency virus 1; experiment: Inhibitory activity against HIV-1 mutant strain 103N; assay type: functional, organism-based
In short: (§1)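 Mutant HIV-1 made by recombining mutant PR-RT sequence into a PR-RT-deleted HXB2 proviral clone. Serial compound concentrations plated, then virus (200 CCID50/well) and MT4 cells (30 000 cells/well; RPMI 1640, 10% FCS) added; 5 days at 37 °C, 5% CO2; viability read by MTT. EC50 = concentration giving 50% infection versus drug-free control; mock-infected cultures run in parallel for toxicity.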

[2] = system: Human immunodeficiency virus 1; experiment: Inhibitory activity against HIV-1 mutant strain 181C; assay type: functional, organism-based; in short: as §1
[3] = system: Human immunodeficiency virus 1; experiment: Inhibitory activity against HIV-1 mutant strain 188L; assay type: functional, organism-based; in short: as §1
[4] = system: Human immunodeficiency virus 1; experiment: Inhibitory activity against wild type HIV-1 LAI cell line; assay type: functional, organism-based; conditions: Human immunodeficiency virus 1, LAI
In short: (§2)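 MT4 human T-lymphoblastoid cells were grown in RPMI 1640 with 10% fetal calf serum and antibiotics at 37 °C and 5% CO2. A compound concentration series was combined with HIV-1 LAI at 200 CCID50/well and 30 000 cells/well. Mock-infected cultures with the same concentrations were run in parallel to measure cytotoxicity. After 5 days, cell viability was read by MTT colorimetry. EC50 is the concentration giving 50% infection versus the drug-free control.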

[5] = system: Human immunodeficiency virus 1; experiment: Selectivity index of cytotoxic activity (CC50) to inhibitory activity (IC50) relative to LAI cell line; assay type: functional; in short: as §2
[6] = system: Human immunodeficiency virus 1; experiment: Inhibitory activity against HIV-1 double mutants strain 100I and 103N; assay type: functional, organism-based; in short: as §1
[7] = system: Human immunodeficiency virus 1; experiment: Inhibitory activity against HIV-1 double mutants strain 101E and 103N; assay type: functional, organism-based; in short: as §1
[8] = system: Human immunodeficiency virus 1; experiment: Inhibitory activity against HIV-1 double mutants strain 103N and 181C; assay type: functional, organism-based; in short: as §1
[9] = system: Human immunodeficiency virus 1; experiment: Inhibitory activity against HIV-1 double mutants strain 227L and 106A; assay type: functional, organism-based; in short: as §1
[10] = system: Human immunodeficiency virus 1; experiment: Inhibitory activity against HIV-1 mutant strain 100I; assay type: functional, organism-based; in short: as §1
[11] = system: Human immunodeficiency virus 1; experiment: Inhibitory activity against HIV-1 mutant strain 227C; assay type: functional, organism-based; in short: as §1
[12] = system: Human immunodeficiency virus 1; experiment: Inhibitory activity against HIV-1 mutant strain 138K; assay type: functional, organism-based; in short: as §1
[13] = system: Human immunodeficiency virus 1; experiment: Inhibitory activity against HIV-1 mutant strain 101E; assay type: functional, organism-based; in short: as §1
[14] = system: Human immunodeficiency virus 1; experiment: Inhibitory activity against HIV-1 mutant strain 106A; assay type: functional, organism-based; in short: as §1
[15] = system: Human immunodeficiency virus 1; experiment: Inhibitory activity against HIV-1 mutant strain 179E; assay type: functional, organism-based; in short: as §1
[16] = system: Human immunodeficiency virus 1; experiment: Inhibitory activity against HIV-1 mutant strain 190A; assay type: functional, organism-based; in short: as §1
[17] = system: Human immunodeficiency virus 1; experiment: Inhibitory activity against HIV-1 mutant strain 190S; assay type: functional, organism-based; in short: as §1

Row | SMILES | IC50 [1] [nM] | IC50 [2] [nM] | IC50 [3] [nM] | IC50 [4] [nM] | Selectivity index [5] | IC50 [6] [nM] | IC50 [7] [nM] | IC50 [8] [nM] | IC50 [9] [nM] | IC50 [10] [nM] | IC50 [11] [nM] | IC50 [12] [nM] | IC50 [13] [nM] | IC50 [14] [nM] | IC50 [15] [nM] | IC50 [16] [nM] | IC50 [17] [nM]
1 | CCc1c(C)nc(O)c(N(C)C)c1C(=O)c1ccc(C)o1 | 250 | 1580 | 50100 | 10 | 10000 | – | – | – | – | – | – | – | – | – | – | – | –
2 | CCc1c(C)nc(O)c(N(C)C)c1C(=O)c1cc(Br)cs1 | 100 | 630 | 10000 | 3 | 10000 | – | – | – | – | – | – | – | – | – | – | – | –
3 | C/C=C/c1cccc(C(=O)c2c(CC)c(C)nc(O)c2N(C)C)c1 | 150 | 390 | 390 | 5 | 10000 | – | – | – | – | – | – | – | – | – | – | – | –
4 | C=Cc1cccc(C(=O)c2c(CC)c(C)nc(O)c2N(C)C)c1 | 30 | 630 | 790 | 2 | 12600 | – | – | – | – | – | – | – | – | – | – | – | –
5 | CCc1c(C)nc(O)c(N(C)C)c1C(=O)c1cccc(/C=C\C#N)c1 | 3 | 10 | 40 | 4 | 25100 | – | – | – | – | – | – | – | – | – | – | – | –
6 | CCOC(=O)/C=C/c1cccc(C(=O)c2c(CC)c(C)nc(O)c2N(C)C)c1 | 10 | 150 | 150 | 3 | 3160 | – | – | – | – | – | – | – | – | – | – | – | –
7 | CCc1c(C)nc(O)c(N(C)C)c1Cc1cc(Cl)cc(Cl)c1 | 20 | 160 | 630 | 8 | 3980 | 310 | 200 | 500 | 500 | 50 | 700 | – | – | – | – | – | –
8 | CCOC(=O)/C=C/C=C/c1cccc(C(=O)c2c(CC)c(C)nc(O)c2N(C)C)c1 | 40 | 200 | 630 | 5 | 398 | – | – | – | – | – | – | – | – | – | – | – | –
9 | CCc1c(C)nc(O)c(N(C)C)c1Cc1cccc(/C=C/C#N)c1 | 2 | 10 | 150 | 0.4 | 25100 | 30 | 20 | 30 | 3160 | 10 | 390 | 3 | 6 | 2 | 1 | 8 | 40
10 | CCc1c(C)nc(O)c(N(C)C)c1Cc1cccc(Br)c1 | 100 | 6 | 2510 | 4 | 25100 | – | – | – | – | – | – | – | – | – | – | – | –
11 | CCc1c(C)nc(O)c(N(C)C)c1C(=O)c1ccc(OC)c(C)c1 | 1580 | 100000 | 100000 | 70 | 200 | – | – | – | – | – | – | – | – | – | – | – | –
12 | CCc1c(C)nc(O)c(N(C)C)c1C(=O)c1cccc(CC(C)C#N)c1 (stereo not given) | 50 | 500 | 1990 | 8 | 12600 | – | – | – | – | – | – | – | – | – | – | – | –
13 | CCc1c(C)nc(O)c(N(C)C)c1Cc1cccc(Cl)c1 | 40 | 80 | 1580 | 5 | 20000 | – | – | – | – | – | – | – | – | – | – | – | –
14 | CCc1c(C)nc(O)c(N(C)C)c1Cc1cccc(C)c1 | 20 | 60 | 1000 | 2 | 39900 | – | – | – | – | – | – | – | – | – | – | – | –
15 | CCc1c(C)nc(O)c(N(C)C)c1C(=O)c1cccc(Br)c1 | 20 | 150 | 790 | 2 | 12600 | 70 | 70 | 970 | 100 | 20 | 260 | 5 | 10 | – | 5 | 7 | 3
16 | CCc1c(C)nc(O)c(N(C)C)c1C(=O)c1cccc([N+](=O)[O-])c1 | 20 | 200 | 3160 | 2 | 39600 | – | – | – | – | – | – | – | – | – | – | – | –
17 | CCc1c(C)nc(O)c(N(C)C)c1C(=O)c1cccc(CCC#N)c1 | 10 | 250 | 1990 | 3 | 31600 | – | – | – | – | – | – | – | – | – | – | – | –
18 | CCc1c(C)nc(O)c(N(C)C)c1C(=O)c1cccc(C#N)c1 | 6 | 40 | 390 | 2 | 6310 | 30 | 20 | 110 | 50 | 10 | 220 | 4 | 7 | – | 4 | 5 | 2

Row | SMILES | IC50 [1] [nM] | IC50 [2] [nM] | IC50 [3] [nM] | IC50 [4] [nM] | Selectivity index [5] | IC50 [6] [nM] | IC50 [7] [nM] | IC50 [8] [nM] | IC50 [9] [nM] | IC50 [10] [nM] | IC50 [11] [nM] | IC50 [12] [nM] | IC50 [13] [nM] | IC50 [14] [nM] | IC50 [15] [nM] | IC50 [16] [nM] | IC50 [17] [nM]
19 | CCc1c(C)nc(O)c(N(C)C)c1Cc1ccccc1C | 1250 | 1000 | 7940 | 20 | 3980 | – | – | – | – | – | – | – | – | – | – | – | –
20 | CCc1c(C)nc(O)c(N(C)C)c1Cc1cc(F)cc(F)c1 | 30 | 100 | 500 | 10 | 7940 | – | – | – | – | – | – | – | – | – | – | – | –
21 | CCc1c(C)nc(O)c(N(C)C)c1Cc1cccc(OC)c1 | 100 | 320 | 310 | 4 | 12600 | – | – | – | – | – | – | – | – | – | – | – | –
22 | CCc1c(C)nc(O)c(N(C)C)c1C(=O)c1cc(Cl)cc(Cl)c1 | 10 | 30 | 310 | 2 | 5010 | 500 | 40 | 150 | 60 | 8 | 630 | 10 | 10 | – | 10 | 10 | 3
23 | CCc1c(C)nc(O)c(N(C)C)c1Cc1cccc(C(F)(F)F)c1 | 390 | 30 | 5010 | 10 | 10000 | – | – | – | – | – | – | – | – | – | – | – | –
24 | CCc1c(C)nc(O)c(N(C)C)c1Cc1ccccc1Br | 250 | 130 | 1990 | 6 | 15900 | – | – | – | – | – | – | – | – | – | – | – | –
25 | CCc1c(C)nc(O)c(N(C)C)c1C(=O)c1cccc(/C=C/c2cnccn2)c1 | 50 | 70 | 200 | 20 | 3960 | – | – | – | – | – | – | – | – | – | – | – | –
26 | CCc1c(C)nc(O)c(N(C)C)c1C(=O)c1cccc(/C(C)=C(\C)C#N)c1 | 20 | 120 | 1580 | 6 | 1580 | – | – | – | – | – | – | – | – | – | – | – | –
27 | CCc1c(C)[nH]c(=O)c(N(C)C)c1Cc1cc(C)cc(C)c1 | 30 | 100 | 250 | 8 | 12600 | – | – | 790 | – | 50 | – | – | 10 | 40 | – | 60 | –
28 | CCc1c(C)nc(O)c(N(C)C)c1C(=O)c1cccc(/C=C/c2cccnc2)c1 | 20 | 60 | 150 | 3 | 3160 | – | – | – | – | – | – | – | – | – | – | – | –
29 | CCc1c(C)nc(O)c(N(C)C)c1Cc1cccc(F)c1 | 60 | 160 | 1580 | 2 | 39800 | – | – | – | – | – | – | – | – | – | – | – | –
30 | CCc1c(C)nc(O)c(N(C)C)c1Cc1ccccc1Cl | 390 | 200 | 790 | 6 | 15900 | – | – | – | – | – | – | – | – | – | – | – | –
31 | CCc1c(C)nc(O)c(N(C)C)c1Cc1ccccc1 | 200 | 500 | 7940 | 4 | 25100 | – | – | – | – | – | – | – | – | – | – | – | –
32 | CCc1c(C)[nH]c(=O)c(N(C)C)c1C(=O)c1cc(C)cc(C)c1 | 10 | 60 | 150 | 4 | 2510 | 40 | 10 | 150 | 390 | 6 | 630 | 5 | 8 | 6 | 2 | 10 | 4
33 | CCc1c(C)nc(O)c(N(C)C)c1C(=O)c1cccc(N)c1 | 500 | 10000 | 10000 | 10 | 2510 | – | – | – | – | – | – | – | – | – | – | – | –
34 | O=C1Nc2ccc(Cl)cc2[C@@](C#CC2CC2)(C(F)(F)F)O1 [EFAVIRENZ] | 40 | 2 | 150 | – | – | 10000 | 150 | 40 | 20 | 40 | 150 | 2 | 6 | 40 | 5 | 10 | 250
35 | Cc1ccnc2c1NC(=O)c1cccnc1N2C1CC1 [NEVIRAPINE] | – | 10000 | 100000 | 30 | – | – | 500 | 40 | 20 | 310 | 130 | 50 | 310 | – | 190 | – | 40
